# ChEMBL document CHEMBL4699413, “Structure-guided discovery of selective methionyl-tRNA synthetase inhibitors with potent activity against Trypanosoma brucei” (RSC Med Chem, 2020)
# Experiments:
# [1] = system: Trypanosoma brucei brucei; assay: Antitrypanosomal activity against blood stream form of Trypanosoma brucei brucei 427 assessed as parasite growth inhibition incubated for 48 hrs by alamar blue dye based assay; type: functional, organism-based; details: Trypanosoma brucei, 427, 48 h
# Outline: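 Bloodstream-form BSF 427 parasites in HMI-9 with 10% heat-inactivated FBS and penicillin/streptomycin, 37 °C, 5% CO₂; 10 000 cells/well initial inoculum; serial 3-fold dilutions in triplicate; Alamar Blue read at 48 h. Pentamidine control.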
# [2] = Cytotoxicity against human HepG2 cells assessed as reduction in cell viability after 48 hrs by alamar blue dye based assay
# [3] = Cytotoxicity against human WIL2-NS cells assessed as reduction in cell viability after 48 hrs by alamar blue dye based assay
# Outline: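 CRL-8155 lymphocytic cells in RPMI with 10% heat-inactivated FBS, 2 mM L-glutamine, 0.4 mM sodium pyruvate, penicillin/streptomycin, 37 °C, 5% CO₂; 30 000 cells/well; quadruplicate serial 3-fold dilutions from 50 µM (or 25 µM); AlamarBlue at 48 h, 50 µM quinacrine as background; percent inhibition versus untreated wells; single experiment.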
# [4] = Ratio of drug level in brain to plasma in Swiss Webster mouse at 5 mg/kg, ip measured after 60 mins by LC-MS analysis; type: ADME, organism-based; details: 1 h
# Outline: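 Swiss Webster mice, triplicate, 5 mg kg⁻¹ IP in 7% Tween80, 5% DMSO, 3% EtOH in saline; plasma and brain collected 1 h post-dose; brain homogenized in water, extracts measured by LC-MS/MS; brain levels corrected for 3% v/w blood content.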
# [5] = system: mitochondrial MetRS (mitochondrial protein synthesis); assay: Selectivity index, ratio of EC50 for inhibition of mitochondrial MetRS-mediated mitochondrial protein synthesis in human HepG2 cells to EC50 for antitrypanosomal activity against blood stream form of Trypanosoma brucei brucei 427; type: toxicity, cell-based; details: read-out: Ratio EC50
# [6] = molecular target: T1, Methionine--tRNA ligase, mitochondrial (Homo sapiens, UniProt Q96GW9); assay: Inhibition of mitochondrial MetRS-mediated mitochondrial protein synthesis in human HepG2 cells measured after 6 days by ELISA; type: cell-based
# T1 sequence (Q96GW9 whole entry): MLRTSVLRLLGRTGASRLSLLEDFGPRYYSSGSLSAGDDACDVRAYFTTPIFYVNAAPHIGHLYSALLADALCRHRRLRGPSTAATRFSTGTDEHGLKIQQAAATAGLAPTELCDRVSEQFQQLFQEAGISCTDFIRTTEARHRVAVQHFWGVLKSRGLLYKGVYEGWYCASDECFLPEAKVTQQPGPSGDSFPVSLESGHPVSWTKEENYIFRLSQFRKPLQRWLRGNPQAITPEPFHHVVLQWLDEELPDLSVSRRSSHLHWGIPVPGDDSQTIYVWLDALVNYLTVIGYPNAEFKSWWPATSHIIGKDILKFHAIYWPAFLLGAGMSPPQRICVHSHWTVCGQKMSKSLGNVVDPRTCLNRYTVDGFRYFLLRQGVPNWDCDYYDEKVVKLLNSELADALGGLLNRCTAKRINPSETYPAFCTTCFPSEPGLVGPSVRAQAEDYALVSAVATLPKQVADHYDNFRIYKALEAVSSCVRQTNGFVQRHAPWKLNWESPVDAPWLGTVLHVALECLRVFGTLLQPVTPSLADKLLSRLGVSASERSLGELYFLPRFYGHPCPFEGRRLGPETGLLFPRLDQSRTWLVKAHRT
# Outline: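 HepG2 seeded 6000 cells/well on collagen-coated plates, grown 24 h in DMEM/F12 with 10% FBS, pyruvate, antibiotics; then serial 3-fold dilutions from 25 µM in duplicate, 6 days at 37 °C, medium with compound refreshed every 48 h; paraformaldehyde-fixed, COX-1 quantified by in-cell ELISA. Chloramphenicol control.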
# [7] = Inhibition of recombinant N-terminal His6-tagged trypanosoma brucei brucei 427 Methionyl-tRNA synthetase (237 to 773 residues) expressed in Escherichia coli assessed as ATP depletion using L-methionine and tRNA as substrate by Kinase-Glo luminescence assay
SMILES,EC50 [1] [nM],CC50 at 48 h [2] [nM],CC50 at 48 h [3] [nM],BPR [4] [%],selectivity ratio [5],EC50 [6] [nM],IC50 [7] [nM]
Clc1cc(Cl)cc(-c2cccc3nc(Cc4nc5nc(Cl)ccc5[nH]4)cn23)c1,196,,,,,,
CCn1c(Cc2ccc(Cl)cc2Cl)cn(Cc2nc3c(F)c(F)ccc3[nH]2)c1=O,26,40600,41000,,,,
CCn1c(Cc2ccc(Cl)cc2Cl)cn(Cc2nc3cc(Cl)ccc3[nH]2)c1=O,69,45300,27100,,,,
CCN(CC)CCCC(C)Nc1c2ccc(Cl)cc2nc2ccc(OC)cc12 (configuration not stated) [QUINACRINE],,7600,4800,,,,
COc1cc(-c2cccc3nc(Cc4nc5nc(Cl)ccc5[nH]4)cn23)c(Cl)cc1Cl,3.5,> 50000,9500,0,145,507,
CCn1c(Cc2ccc(Cl)cc2Cl)cn(Cc2nc3c(Cl)cc(Cl)cc3[nH]2)c1=O,1600,43700,38200,,,,
FC(F)(F)c1ccc(-c2cccc3nc(Cc4nc5nc(Cl)ccc5[nH]4)cn23)c(Cl)c1,1780,,,,,,
COc1cc(-c2cccc3nc(Cc4nc5nc(F)ccc5[nH]4)cn23)c(Cl)cc1Cl,8.4,> 50000,10400,0.6,203,1750,
COc1cc(Cl)c(-c2cccc3nc(Cc4nc5nc(Cl)ccc5[nH]4)cn23)cc1OC,3.1,28200,19000,0.5,154,478,
O=c1n(Cc2nc3nc(Cl)ccc3[nH]2)cc(Cc2ccc(Cl)cc2Cl)n1CC(F)F,3,> 50000,> 50000,0,143,430,
COc1ccc(-c2cccc3nc(Cc4nc5nc(Cl)ccc5[nH]4)cn23)c(Cl)c1,24,> 50000,13000,,,,
CCn1c(Cc2ccc(OC)cc2Cl)cn(Cc2nc3nc(Cl)ccc3[nH]2)c1=O,1,> 50000,> 50000,0,39,39,
O=c1[nH]c(Cc2ccc(Cl)cc2Cl)cn1Cc1nc2ccccc2[nH]1,350,,,,,,< 40
CC(C)n1c(Cc2ccc(Cl)cc2Cl)cn(Cc2nc3nc(F)ccc3[nH]2)c1=O,2.3,> 50000,> 50000,,,,
Clc1ccc(-c2cccc3nc(Cc4nc5nc(Cl)ccc5[nH]4)cn23)c(Cl)c1,64,43200,16100,,,,
CCn1c(Cc2ccc(OC)cc2Cl)cn(Cc2nc3nc(F)ccc3[nH]2)c1=O,1.8,> 50000,> 50000,0,42,75,
COc1ccc(Cc2cn(Cc3nc4nc(Cl)ccc4[nH]3)c(=O)n2CC(F)F)c(Cl)c1,3.6,> 50000,> 50000,,,,
N=C(N)c1ccc(OCCCCCOc2ccc(C(=N)N)cc2)cc1 [PENTAMIDINE],1.7,,,,,,
CCn1c(Cc2ccc(Cl)cc2Cl)cn(Cc2nc3nc(Cl)ccc3[nH]2)c1=O,1.6,> 50000,> 50000,9.6,26,42,
CCCn1c(Cc2ccc(Cl)cc2Cl)cn(Cc2nc3nc(Cl)ccc3[nH]2)c1=O,≤ 0.9,26400,37800,,,,
CCn1c(Cc2ccc(Cl)cc2Cl)cn(Cc2nc3nc(F)ccc3[nH]2)c1=O,3.4,> 50000,> 50000,0.1,85,290,
CCn1c(Cc2ccc(Cl)cc2Cl)cn(Cc2nc3cc(Cl)c(Cl)cc3[nH]2)c1=O,660,31300,31600,,,,
COc1ccc(-c2cncc3nc(Cc4nc5nc(Cl)ccc5[nH]4)cn23)c(Cl)c1,32,> 50000,> 50000,,,,

SMILES,EC50 [1] [nM],CC50 at 48 h [2] [nM],CC50 at 48 h [3] [nM],BPR [4] [%],selectivity ratio [5],EC50 [6] [nM],IC50 [7] [nM]
COc1cc(Cl)c(-c2cccc3nc(Cc4nc5nc(F)ccc5[nH]4)cn23)cc1OC,7.2,> 25000,> 25000,0,45,316,
Cc1ccc(-c2cccc3nc(Cc4nc5nc(Cl)ccc5[nH]4)cn23)c(Cl)c1,> 2000,,,,,,
O=c1n(Cc2nc3nc(F)ccc3[nH]2)cc(Cc2ccc(Cl)cc2Cl)n1CC(F)F,5.9,> 50000,33300,0,30,175,
CCn1c(Cc2ccc(Cl)cc2Cl)cn(Cc2nc3c(Cl)cccc3[nH]2)c1=O,210,> 50000,> 50000,,,,
COc1ccc(-c2cccn3cc(Cc4nc5nc(Cl)ccc5[nH]4)nc23)c(Cl)c1,> 2000,,,,,,
O=c1n(Cc2nc3nc(F)ccc3[nH]2)cc(Cc2ccc(Cl)cc2Cl)n1C1CCOCC1,5.8,> 50000,> 50000,,,,
O=c1n(Cc2nc3nc(F)ccc3[nH]2)cc(Cc2ccc(Cl)cc2Cl)n1CC1CCOCC1,3,> 50000,> 50000,,,,
CCCn1c(Cc2ccc(Cl)cc2Cl)cn(Cc2nc3nc(F)ccc3[nH]2)c1=O,5.1,> 50000,> 50000,5.5,38,195,
CCn1c(Cc2ccc(Cl)cc2Cl)cn(Cc2nc3ccccc3o2)c1=O,> 2000,> 50000,> 50000,,,,
CCn1c(Cc2ccc(Cl)cc2Cl)cn(Cc2nc3cc(C)ccc3[nH]2)c1=O,110,> 50000,> 50000,,,,
COc1ccc(-c2nccn3c(=O)n(Cc4nc5nc(Cl)ccc5[nH]4)cc23)c(Cl)c1,31,> 50000,> 50000,,,,
O=c1n(Cc2nc3nc(F)ccc3[nH]2)cc(Cc2ccc(Cl)cc2Cl)n1C1CCCCC1,16,33200,30400,,,,
CCOc1ccc(-c2cccc3nc(Cc4nc5nc(Cl)ccc5[nH]4)cn23)c(Cl)c1,1900,,,,,,
COc1ccc(-c2cccc3nc(Cc4nc5nc(F)ccc5[nH]4)cn23)c(Cl)c1,59,> 50000,15700,,,,
CCn1c(Cc2ccc(Cl)cc2Cl)cn(Cc2nc3cc(Cl)c(F)cc3[nH]2)c1=O,220,29800,20900,,,,
O=c1n(Cc2nc3nc(F)ccc3[nH]2)cc(Cc2ccc(Cl)cc2Cl)n1CC1(O)CCOCC1,4.6,> 50000,> 50000,,,,
O=C(N[C@H](CO)[C@H](O)c1ccc([N+](=O)[O-])cc1)C(Cl)Cl [CHLORAMPHENICOL],,,,,,7900,
CCn1c(Cc2ccc(Cl)cc2Cl)cn(Cc2nc3ccccc3[nH]2)c1=O,40,> 50000,> 50000,,,,
CCn1c(Cc2ccc(Cl)cc2Cl)cn(Cc2nc3cc(C(F)(F)F)ccc3[nH]2)c1=O,> 2000,> 50000,> 50000,,,,
CCn1c(Cc2ccc(Cl)cc2Cl)cn(Cc2nc3c(F)cccc3[nH]2)c1=O,31,> 50000,45000,,,,
CCn1c(Cc2ccc(Cl)cc2Cl)cn(Cc2nc3ncccc3[nH]2)c1=O,17,> 50000,> 50000,,,,
CCn1c(Cc2ccc(Cl)cc2Cl)cn(Cc2nc3cnccc3[nH]2)c1=O,390,> 50000,> 50000,,,,
